Data reported in PMC12750372 (Acta Pharmaceutica Sinica. B, 2025).

What was measured:
[1] = tested on: CREB-mediated gene transcription; assay: CREB Renilla luciferase; assay type: cell-based; settings: read-out: CREB inhibition IC50; inhibition of CREB-mediated gene transcription in HEK 293T cells, CRE-RLuc, 30 min peptide then Fsk 10 μmol/L for 5 h
How it was run: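 HEK 293T cells were transfected for 3 h with 2 μg pCRE-RLuc (Renilla luciferase driven by three CRE copies) by lipofection, then replated overnight. Peptides at graded concentrations were added for 30 min before forskolin (10 μmol/L), then incubated 5 h at 37 °C. Lysate Renilla luciferase was normalized to well protein (RLU/μg) and expressed as % CREB activity. IC50 came from nonlinear regression.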

HEK 293T cells [2] = assay: Cell uptake by confocal microscopy of FITC-labeled peptides; assay type: cell-based; settings: FITC-labeled peptides at 10 μmol/L, 4 h
How it was run: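 HEK 293T cells attached overnight, then received FITC-labeled peptides in DMEM (0.1% DMSO) at final 1, 10 and 20 μmol/L for 4 h at 37 °C, 5% CO2. After three PBS washes, cells were DAPI-stained (10 μg/mL, 10 min), washed, methanol-fixed 5 min and imaged by multiphoton laser scanning microscopy. The αB helix of KID served as control peptide.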

HEK 293T cells [3] = assay: Cell uptake by flow cytometry of FITC-labeled peptides; assay type: cell-based
How it was run: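 Suspended HEK 293T cells (3 × 10^5, DMEM with 10% FBS) were mixed with FITC-labeled peptides in DMEM (0.1% DMSO) at final 1, 10 and 20 μmol/L for 30 min at room temperature in the dark. They were spun at 500×g, washed in staining buffer, resuspended and run on a flow cytometer. Mean fluorescence from two independent experiments was normalized to a reference stapled peptide at 20 μmol/L.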

[4] = tested on: CREB-mediated transcription; settings: read-out: IC50 in CREB Renilla luciferase reporter assay; cited from earlier work
KIX/KID interaction = settings: up to 50 μmol/L; cited from earlier work

IC50 [1] | Cell uptake by confocal imaging (HEK 293T cells [2]) | Fold increase of cell uptake compared to linear L3 and stapled S1 (HEK 293T cells [3]) | Compound | IC50 [4] | Inhibition of the KIX/KID interaction (in words) (KIX/KID interaction)
66 µM | significant cell uptake | ~4 fold | CC(=O)N[C@@H](Cc1ccc(O)cc1)CN(CC(=O)N[C@@H](CCCCN)CN(CC(=O)N[C@@H](Cc1ccccc1)CN(CC(=O)N[C@H]1CCCCNc2c(F)c(F)c(c(F)c2F)Sc2c(F)c(F)c(c(F)c2F)Sc2c(F)c(F)c(c(F)c2F)NCCCC[C@@H](CN(CC(=O)N[C@@H](C)CN(CC(N)=O)S(C)(=O)=O)S(C)(=O)=O)NC(=O)CN(S(=O)(=O)CC(C)C)C[C@H](CC(C)C)NC(=O)CN(S(=O)(=O)CCN)C1)S(=O)(=O)CC(C)C)S(=O)(=O)CCN)S(C)(=O)=O [Compound S3] |  | 
 |  |  | O=C(Nc1ccc(Cl)cc1)c1cc2ccccc2cc1OP(=O)(O)O [KG-501] | 5.4 µM | no significant inhibition
